Among the data in ChEMBL document CHEMBL1145350, “Solid-phase synthesis of quinol fatty alcohols, design of N/O-substituted quinol fatty alcohols and comparative activities on axonal growth” (Bioorg Med Chem Lett, 2006) are IC50 values, retold here.

pIC50: −log10 of the molar value.

The test system of this test is Radical scavenging activity. The test can be described thus: Antioxidant activity assessed as ability to scavenge hydroxyl radicals by ABTS competition assay. It is filed as functional. In short, it runs like this: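 Hydroxyl radical scavenging in ethanolic medium by ABTS competition. Hydroxyl radicals oxidize ABTS to the stable ABTS•+ cation radical, read by absorbance at 405 nm. IC50 is the compound concentration giving a 50% reduction in ABTS•+.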

A word on the pIC50: it is the IC50 on a negative log10 scale, so that one unit is a factor of ten. With `COc1ccc(OC)c(CCCCCCCCCCCCCCCO)c1`, the negative logarithm of the IC50 (pIC50) was below 2.00. As for `Cc1c(C)c2c(c(C)c1O)CCC(C)(C(=O)O)O2` (configuration not stated) [TROLOX], the figure is 3.22.
